Assay [1] concerns SK-N-MC. Briefly: Anticancer activity against human SK-N-MC cells assessed as cell viability at 20 uM after 48 hrs by CCK8 assay relative to control. The conditions noted are these: read-out: Activity. Format: functional. The essentials:
(§1)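 Cells (5000/well, pre-incubated overnight) exposed to 20 µM for 48 h. CCK-8 absorbance read at 450 nm. Viability given as percent of vehicle (DMSO) control, mean ± SD. Six parallel wells per condition, at least three independent repeats.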
Background: Tetrazolium dyes change colour on reduction, which living cells bring about.

In assay [2] the test system is HT-1080. Briefly: Anticancer activity against human HT1080 cells assessed as vacuole formation at 20 uM after 24 hrs by phase contrast microscopic analysis. Format: functional, cell-based.
The subject of assay [3] is SK-N-MC. Briefly: Anticancer activity against human SK-N-MC cells assessed as vacuole formation at 20 uM after 24 hrs by phase contrast microscopic analysis. The assay is classed as functional, cell-based.
The test system of assay [4] is HepG2. Briefly: Anticancer activity against human HepG2 cells assessed as vacuole formation at 20 uM after 24 hrs by phase contrast microscopic analysis. The assay is classed as functional, cell-based.
Assay [5] relates to MCF7. Briefly: Anticancer activity against human MCF7 cells assessed as vacuole formation at 20 uM after 24 hrs by phase contrast microscopic analysis. The assay is classed as functional, cell-based.
Assay [6] deals with HT-1080. Briefly: Anticancer activity against human HT1080 cells assessed as cell viability at 20 uM after 48 hrs by CCK8 assay relative to control. Format: functional. Particulars: HT-1080, 48 h, read-out: Activity. The essentials:
as §1

Assay [7] deals with HeLa. Briefly: Anticancer activity against human HeLa cells assessed as cell viability at 20 uM after 48 hrs by CCK8 assay relative to control. The conditions noted are these: read-out: Activity. The assay is classed as functional. The essentials:
as §1

The test system of assay [8] is MCF7. Briefly: Anticancer activity against human MCF7 cells assessed as cell viability at 20 uM after 48 hrs by CCK8 assay relative to control. Format: functional. The conditions noted are these: MCF7, 48 h, read-out: Activity. In short, it runs like this:
as §1

In assay [9] the test system is HeLa. Briefly: Anticancer activity against human HeLa cells assessed as vacuole formation at 20 uM after 24 hrs by phase contrast microscopic analysis. The assay is classed as functional, cell-based.
Assay [10] deals with HepG2. Briefly: Anticancer activity against human HepG2 cells assessed as cell viability at 20 uM after 48 hrs by CCK8 assay relative to control. Format: functional. The conditions noted are these: HepG2, 48 h, read-out: Activity. The essentials:
as §1

The subject of assay [11] is HeLa. Briefly: Anticancer activity against human HeLa cells assessed as decrease in cell viability at 100 nM preincubated cells with Z-VAD-FMK for 1 hr followed by compound addition measured after 48 hrs by CCK8 assay. Format: functional, cell-based.
The subject of assay [12] is HeLa. Briefly: Induction of apoptosis in human HeLa cells assessed as increase in cleaved PARP1 levels at 100 nM after 24 to 48 hrs by Western blot analysis. Format: functional, cell-based. (A western blot detects proteins with antibodies after separation by electrophoresis.)
Assay [13] relates to HeLa. Briefly: Induction of apoptosis in human HeLa cells assessed as increase in cleaved caspase-3 levels at 100 nM after 24 to 48 hrs by Western blot analysis. The assay is classed as functional, cell-based.

The results in this text go back to ChEMBL document CHEMBL4038311, “An Ursolic Acid Derived Small Molecule Triggers Cancer Cell Death through Hyperstimulation of Macropinocytosis” (J Med Chem, 2017).

SMILES strings stand for the structures. Active and inactive are the calls of the source. The rule behind the calls is not given here.

Regarding `C[C@H]1[C@H](C)CC[C@]2(C(=O)O)CC[C@]3(C)C(=CC[C@@H]4[C@@]5(C)Cc6cnn(C)c6C(C)(C)[C@@H]5CC[C@]43C)[C@H]12`, the viability at 20 µM in assay [1] stood at 67.4%; in [6] it was 35.8%; in assay [7], 44.9%; in assay [8], 47.6%; in assay [10], 46%. In addition, the outcome in [2], in assay [3], in [4], in assay [5] and in assay [9] was Active.

Turning to `C[C@H]1[C@H](C)CC[C@]2(C(=O)O)CC[C@]3(C)C(=CC[C@@H]4[C@@]5(C)Cc6cnn(CCO)c6C(C)(C)[C@@H]5CC[C@]43C)[C@H]12`, the viability at 20 µM in [1] stood at 63.3%; in assay [6], 39%; in [7], 47%; in assay [8], 40.5%; in [10], 57%. For the same molecule, the outcome in assay [2], in [3], in assay [4], in assay [5] and in [9] was inactive.

For `C[C@H]1[C@H](C)CC[C@]2(C(=O)O)CC[C@]3(C)C(=CC[C@@H]4[C@@]5(C)CC[C@H](O)C(C)(C)[C@@H]5CC[C@]43C)[C@H]12` [URSOLIC ACID], the viability at 20 µM in assay [1] was 67.2%; in assay [6], 39.4%; in assay [7], 43.3%; in assay [8] it was 57.6%; in [10], 34.1%. The outcome in assay [2], in [3], in [4], in assay [5] and in [9] was inactive.

As to `C[C@H]1[C@H](C)CC[C@]2(C(=O)O)CC[C@]3(C)C(=CC[C@@H]4[C@@]5(C)Cc6cnn(-c7ccc(F)cc7)c6C(C)(C)[C@@H]5CC[C@]43C)[C@H]12`, the viability at 20 µM in [1] amounted to 39.4%; in assay [6] it was 27.3%; in assay [7] it was 24.4%; in assay [8] it was 34.3%; in [10], 58.6%. In addition, the result in [2], in [3], in assay [4], in [5] and in assay [9] was Active.

As for `CCOC(=O)Cn1ncc2c1C(C)(C)[C@@H]1CC[C@]3(C)[C@H](CC=C4[C@@H]5[C@@H](C)[C@H](C)CC[C@]5(C(=O)O)CC[C@]43C)[C@@]1(C)C2`, the viability at 20 µM in [1] stood at 66.6%; in [6], 55.2%; in assay [7], 44.2%; in assay [8] it was 28.9%; in assay [10] it was 43.7%. Further, the result in assay [2], in assay [3], in assay [4], in assay [5] and in assay [9] was inactive.

Turning to `C[C@H]1[C@H](C)CC[C@]2(C(=O)O)CC[C@]3(C)C(=CC[C@@H]4[C@@]5(C)Cc6cnn(-c7ccncc7)c6C(C)(C)[C@@H]5CC[C@]43C)[C@H]12`, the viability at 20 µM came to 79.9% in [1]; 30.9% in [6]; 54.2% in assay [7]; 39.7% in assay [8]; 56.8% in assay [10]. For the same molecule, the outcome in assay [2], in assay [3], in assay [4], in assay [5] and in assay [9] was inactive.

As to `C[C@H]1[C@H](C)CC[C@]2(C(=O)O)CC[C@]3(C)C(=CC[C@@H]4[C@@]5(C)Cc6cnn(-c7ccccc7)c6C(C)(C)[C@@H]5CC[C@]43C)[C@H]12`, the viability at 20 µM in assay [1] was found to be 57.4%; in assay [6], 38.7%; in [7] it was 40.9%; in assay [8], 46.5%; in assay [10] it was 60.1%. For the same molecule, the outcome in assay [2], in [3], in assay [4], in [5] and in [9] was inactive.

Consider `C[C@H]1[C@H](C)CC[C@]2(C(=O)O)CC[C@]3(C)C(=CC[C@@H]4[C@@]5(C)Cc6cnn(C7CCCC7)c6C(C)(C)[C@@H]5CC[C@]43C)[C@H]12`, for which the viability at 20 µM is 31.4% in assay [1]; 27.9% in [6]; 30.8% in assay [7]; 36.2% in assay [8]; 44.6% in assay [10]. The result in assay [2], in assay [3], in assay [4], in assay [5] and in [9] was Active.

With `C[C@H]1[C@H](C)CC[C@]2(C(=O)O)CC[C@]3(C)C(=CC[C@@H]4[C@@]5(C)Cc6c(C(F)(F)F)nn(C)c6C(C)(C)[C@@H]5CC[C@]43C)[C@H]12`, the viability at 20 µM in assay [1] is 67.4%; in assay [6], 35.8%; in assay [7], 44.9%; in assay [8], 47.6%; in assay [10], 46%. Moreover, the outcome in [2], in [3], in assay [4], in assay [5] and in assay [9] was Active.

For the molecule `CC(=O)O[C@H]1C(=O)[C@@]2(C)[C@H]([C@H](OC(=O)c3ccccc3)[C@]3(O)C[C@H](OC(=O)[C@H](O)[C@@H](NC(=O)c4ccccc4)c4ccccc4)C(C)=C1C3(C)C)[C@]1(OC(C)=O)CO[C@@H]1C[C@@H]2O`, in [11], the outcome was inactive. In addition, the outcome in assay [12] and in assay [13] was Active.

On to `C[C@H]1[C@H](C)CC[C@]2(C(=O)O)CC[C@]3(C)C(=CC[C@@H]4[C@@]5(C)Cc6cnn(-c7cccc(F)c7)c6C(C)(C)[C@@H]5CC[C@]43C)[C@H]12`, for which the viability at 20 µM in assay [1] was 24.6%; in assay [6], 33.5%; in assay [7], 33.3%; in assay [8], 46.6%; in assay [10], 29.5%. Further, the result in assay [2], in [3], in assay [4], in assay [5] and in assay [9] was inactive.

In the case of `C[C@H]1[C@H](C)CC[C@]2(C(=O)O)CC[C@]3(C)C(=CC[C@@H]4[C@@]5(C)Cc6cnn(-c7cccc(C#N)c7)c6C(C)(C)[C@@H]5CC[C@]43C)[C@H]12`, the viability at 20 µM turned out to be 31% in [1]; 37.5% in [6]; 37.3% in [7]; 28.1% in assay [8]; 29.3% in assay [10]. For the same molecule, the result in [2], in [3], in assay [4], in assay [5] and in assay [9] was Active.

For the molecule `C[C@H]1[C@H](C)CC[C@]2(C(=O)O)CC[C@]3(C)C(=CC[C@@H]4[C@@]5(C)Cc6cnn(CC7CC7)c6C(C)(C)[C@@H]5CC[C@]43C)[C@H]12`, the viability at 20 µM in [1] was 33.9%; in [6], 23.5%; in [7], 19.9%; in assay [8], 33.4%; in assay [10], 33.9%. For the same molecule, the outcome in [2], in [3], in assay [4], in assay [5] and in assay [9] was inactive.
